According to ChEMBL document CHEMBL2331283, “Anti-inflammatory sesquiterpene derivatives from the leaves of Tripterygium wilfordii” (J Nat Prod, 2013):

What was measured:
A2780 = test: Cytotoxicity against human A2780 cells by MTT assay; assay type: functional, cell-based
In short: (§1)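 MTT cytotoxicity assay on five human carcinoma lines: A549 (lung), Bel-7402 (liver), BGC-823 (stomach), HCT-8 (colon) and A2780 (ovarian). The assay was run following a published procedure. The read-out is an IC50.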

A549 = test: Cytotoxicity against human A549 cells by MTT assay; assay type: functional, cell-based; in short: as §1
HCT-8 = test: Cytotoxicity against human HCT8 cells by MTT assay; assay type: functional, cell-based; in short: as §1
Bel-7402 = test: Cytotoxicity against human Bel7402 cells by MTT assay; assay type: functional, cell-based; in short: as §1
BGC-823 = test: Cytotoxicity against human BGC823 cells by MTT assay; assay type: functional, cell-based; in short: as §1
RAW264.7 = test: Inhibition of LPS-induced nitric oxide production in mouse RAW264.7 cells at 5 uM; assay type: functional

In the case of CC(=O)OC[C@]12[C@H](OC(C)=O)[C@H](OC(C)=O)[C@@H]3[C@@H](OC(C)=O)[C@@]14O[C@@]3(C)COC(=O)c1cccnc1C(C)C(C)C(=O)O[C@@H]([C@H](OC(C)=O)[C@@H]2OC(C)=O)[C@]4(C)O (some centres not stated) [EUONYMINE], the IC50 (A2780) is reported as greater than 1000 nM, the IC50 (A549) is reported as greater than 1000 nM and the IC50 (HCT-8) is reported as greater than 1000 nM. For the same molecule, the IC50 (Bel-7402) was greater than 1000 nM and the IC50 (BGC-823) was greater than 1000 nM.
Work on C[C@@H]1C[C@H]2[C@@H]3CCC4=CC(=O)C=C[C@]4(C)[C@@]3(F)[C@@H](O)C[C@]2(C)[C@@]1(O)C(=O)CO [DEXAMETHASONE] yielded an inhibition at 5 µM (RAW264.7) of 70.4%.
CC(=O)OC[C@@]12[C@@H](OC(C)=O)CC[C@](C)(O)[C@]13OC(C)(C)[C@H]([C@@H](OC(C)=O)[C@H]2OC(=O)c1ccoc1)[C@H]3OC(=O)c1cccnc1 (relative stereo) [TRIPTERSININ F] was tested, and the IC50 (A2780) was greater than 1000 nM, the IC50 (A549) was greater than 1000 nM and the IC50 (HCT-8) was greater than 1000 nM. It also gave an IC50 (Bel-7402) greater than 1000 nM and an IC50 (BGC-823) greater than 1000 nM.
CC(=O)O[C@@H]1[C@@H]2[C@@H](O)[C@@]34O[C@@]2(C)COC(=O)c2cnccc2C(C)C(C)(O)C(=O)O[C@@H]([C@H](OC(C)=O)[C@H](OC(C)=O)[C@@]3(COC(=O)c2ccoc2)[C@@H]1OC(C)=O)[C@]4(C)O (some centres not stated) [HYPOGLAUNINE E] showed an IC50 (A2780) greater than 1000 nM, an IC50 (A549) greater than 1000 nM and an IC50 (HCT-8) greater than 1000 nM. For the same molecule, the IC50 (Bel-7402) was greater than 1000 nM and the IC50 (BGC-823) was greater than 1000 nM.
With CC(=O)OC[C@]12[C@H](OC(C)=O)[C@H](OC(C)=O)[C@@H]3[C@@H](OC(C)=O)[C@@]14O[C@@]3(C)COC(=O)c1cccnc1CCC(C)(O)C(=O)O[C@@H]([C@H](OC(=O)c1ccco1)[C@@H]2OC(C)=O)[C@]4(C)O (some centres not stated) [WILFORTRINE] the IC50 (A2780) was greater than 1000 nM, the IC50 (A549) was greater than 1000 nM and the IC50 (HCT-8) was greater than 1000 nM. For the same molecule, the IC50 (Bel-7402) was greater than 1000 nM and the IC50 (BGC-823) was greater than 1000 nM.
In the case of CC(=O)OC[C@]12[C@H](OC(C)=O)[C@H](OC(C)=O)[C@@H]3[C@@H](OC(C)=O)[C@@]14O[C@@]3(C)COC(=O)c1cnccc1C(C)C(C)C(=O)O[C@@H]([C@H](OC(C)=O)[C@@H]2OC(C)=O)[C@]4(C)O (some centres not stated) [PERITASSIN A], the IC50 (A2780) is reported as greater than 1000 nM, the inhibition at 5 µM (RAW264.7) is reported as 48.2% and the IC50 (A549) is reported as greater than 1000 nM. For the same molecule, the IC50 (HCT-8) was greater than 1000 nM, the IC50 (Bel-7402) was greater than 1000 nM and the IC50 (BGC-823) was greater than 1000 nM.
In the case of CC(=O)OC[C@@]12[C@@H](OC(=O)/C=C/c3ccccc3)CC[C@](C)(O)[C@]13OC(C)(C)[C@H]([C@@H](OC(C)=O)[C@H]2OC(=O)c1cccnc1)[C@H]3O (relative stereo) [TRIPTERSININ C], the IC50 (A2780) is reported as greater than 1000 nM, the IC50 (A549) is reported as greater than 1000 nM and the IC50 (HCT-8) is reported as greater than 1000 nM. For the same molecule, the IC50 (Bel-7402) was greater than 1000 nM and the IC50 (BGC-823) was greater than 1000 nM.
C/C=C(\C)C(=O)O[C@H]1[C@H](OC(C)=O)[C@@H]2[C@@H](OC(=O)c3cccnc3)[C@@]3(OC2(C)C)[C@@]1(COC(C)=O)[C@@H](OC(C)=O)CC[C@]3(C)O (relative stereo) was tested, and the IC50 (A2780) was greater than 1000 nM, the IC50 (A549) was greater than 1000 nM and the IC50 (HCT-8) was greater than 1000 nM. It also gave an IC50 (Bel-7402) greater than 1000 nM and an IC50 (BGC-823) greater than 1000 nM.
With CC(=O)OC[C@]12[C@H](OC(C)=O)[C@H](OC(C)=O)[C@@H]3[C@@H](OC(C)=O)[C@@]14O[C@@]3(C)COC(=O)c1cccnc1CCC(C)C(=O)O[C@@H]([C@H](OC(C)=O)[C@@H]2OC(C)=O)[C@]4(C)O (some centres not stated) [EUONINE] the IC50 (A2780) was greater than 1000 nM, the inhibition at 5 µM (RAW264.7) was 54.7% and the IC50 (A549) was greater than 1000 nM. The IC50 (HCT-8) was greater than 1000 nM, the IC50 (Bel-7402) was greater than 1000 nM and the IC50 (BGC-823) was greater than 1000 nM.
CC(=O)OC[C@]12[C@@H](OC(C)=O)[C@H](OC(C)=O)[C@@H]3[C@@H](OC(C)=O)[C@@]14O[C@@]3(C)COC(=O)c1cnccc1CCC(C)C(=O)O[C@@H]([C@H](OC(C)=O)[C@@H]2OC(C)=O)[C@]4(C)O (some centres not stated) [WILFORDININE E] gave an IC50 (A2780) greater than 1000 nM, an IC50 (A549) greater than 1000 nM and an IC50 (HCT-8) greater than 1000 nM. For the same molecule, the IC50 (Bel-7402) was greater than 1000 nM and the IC50 (BGC-823) was greater than 1000 nM.
CC(=O)OC[C@@]12[C@@H](OC(=O)/C=C\c3ccccc3)CC[C@](C)(O)[C@]13OC(C)(C)[C@H]([C@@H](OC(C)=O)[C@H]2OC(=O)c1cccnc1)[C@H]3OC(C)=O (relative stereo) [TRIPTERSININ E] was tested, and the IC50 (A2780) was greater than 1000 nM, the IC50 (A549) was greater than 1000 nM and the IC50 (HCT-8) was greater than 1000 nM. The IC50 (Bel-7402) was greater than 1000 nM and the IC50 (BGC-823) was greater than 1000 nM.
CC(=O)O[C@@H]1[C@@H]2[C@@H](OC(C)=O)[C@@]34O[C@@]2(C)COC(=O)c2cnccc2C(C)C(C)(O)C(=O)O[C@@H]([C@H](OC(C)=O)[C@H](OC(C)=O)[C@@]3(COC(=O)c2ccco2)[C@@H]1OC(C)=O)[C@]4(C)O (some centres not stated) [HYPOGLAUNINE A] was tested, and the IC50 (A2780) was greater than 1000 nM, the IC50 (A549) was greater than 1000 nM and the IC50 (HCT-8) was greater than 1000 nM. It also gave an IC50 (Bel-7402) greater than 1000 nM and an IC50 (BGC-823) greater than 1000 nM.
CC(=O)OC[C@@]12[C@@H](OC(=O)/C=C\c3ccccc3)CC[C@](C)(O)[C@]13OC(C)(C)[C@H](C(=O)[C@H]2OC(=O)c1cccnc1)[C@H]3O (relative stereo) [TRIPTERSININ B] showed an IC50 (A2780) greater than 1000 nM, an IC50 (A549) greater than 1000 nM and an IC50 (HCT-8) greater than 1000 nM. The IC50 (Bel-7402) was greater than 1000 nM and the IC50 (BGC-823) was greater than 1000 nM.
CC(=O)OC[C@@]12[C@@H](OC(=O)c3ccoc3)CC[C@](C)(O)[C@]13OC(C)(C)[C@H]([C@@H](OC(=O)c1cccnc1)[C@H]2OC(=O)c1ccoc1)[C@H]3OC(C)=O (relative stereo) [TRIPTERSININ H] showed an IC50 (A2780) greater than 1000 nM, an IC50 (A549) greater than 1000 nM and an IC50 (HCT-8) greater than 1000 nM. For the same molecule, the IC50 (Bel-7402) was greater than 1000 nM and the IC50 (BGC-823) was greater than 1000 nM.
CC(=O)OC[C@@]12[C@@H](OC(=O)/C=C\c3ccccc3)CC[C@](C)(O)[C@]13OC(C)(C)[C@H]([C@@H](OC(C)=O)[C@H]2OC(=O)c1cccnc1)[C@H]3O (relative stereo) [TRIPTERSININ D] showed an IC50 (A2780) greater than 1000 nM, an IC50 (A549) greater than 1000 nM and an IC50 (HCT-8) greater than 1000 nM. The IC50 (Bel-7402) was greater than 1000 nM and the IC50 (BGC-823) was greater than 1000 nM.
For CC(=O)OC[C@@]12[C@@H](OC(C)=O)CC[C@](C)(O)[C@]13OC(C)(C)[C@H]([C@@H](OC(=O)c1cccnc1)[C@H]2OC(=O)c1ccoc1)[C@H]3OC(C)=O (relative stereo) [TRIPTERSININ G], the IC50 (A2780) was greater than 1000 nM, the IC50 (A549) was greater than 1000 nM and the IC50 (HCT-8) was greater than 1000 nM. The IC50 (Bel-7402) was greater than 1000 nM and the IC50 (BGC-823) was greater than 1000 nM.
For CC(=O)OC[C@@]12[C@@H](OC(=O)c3ccoc3)CC[C@](C)(O)[C@]13OC(C)(C)[C@H]([C@@H](OC(C)=O)[C@H]2OC(=O)c1ccoc1)[C@H]3O (relative stereo) [TRIPTERSININ I], the IC50 (A2780) was greater than 1000 nM, the inhibition at 5 µM (RAW264.7) was 45.5% and the IC50 (A549) was greater than 1000 nM. For the same molecule, the IC50 (HCT-8) was greater than 1000 nM, the IC50 (Bel-7402) was greater than 1000 nM and the IC50 (BGC-823) was greater than 1000 nM.
Molecule CC(=O)OC[C@]12[C@H](OC(C)=O)[C@H](OC(C)=O)[C@@H]3[C@@H](OC(C)=O)[C@@]14O[C@@]3(C)COC(=O)c1cnccc1C(C)C(C)C(=O)O[C@@H]([C@H](O)[C@@H]2OC(C)=O)[C@]4(C)O (some centres not stated) [WILFORDININE A] has an IC50 (A2780) greater than 1000 nM, an inhibition at 5 µM (RAW264.7) of 59% and an IC50 (A549) greater than 1000 nM. The IC50 (HCT-8) was greater than 1000 nM, the IC50 (Bel-7402) was greater than 1000 nM and the IC50 (BGC-823) was greater than 1000 nM.
CC(=O)OC[C@@]12[C@@H](OC(=O)/C=C/c3ccccc3)CC[C@](C)(O)[C@]13OC(C)(C)[C@H](C(=O)[C@H]2OC(=O)c1cccnc1)[C@H]3O (relative stereo) [TRIPTERSININ A] was tested, and the IC50 (A2780) was greater than 1000 nM, the inhibition at 5 µM (RAW264.7) was 47.3% and the IC50 (A549) was greater than 1000 nM. It also gave an IC50 (HCT-8) greater than 1000 nM, an IC50 (Bel-7402) greater than 1000 nM and an IC50 (BGC-823) greater than 1000 nM.
CC(=O)OC[C@@]12[C@@H](OC(C)=O)CC[C@](C)(O)[C@]13OC(C)(C)[C@H]([C@@H](O)[C@H]2OC(=O)c1ccoc1)[C@H]3OC(=O)c1ccoc1 (relative stereo) [TRIPTERSININ J] showed an IC50 (A2780) greater than 1000 nM, an IC50 (A549) greater than 1000 nM and an IC50 (HCT-8) greater than 1000 nM. The IC50 (Bel-7402) was greater than 1000 nM and the IC50 (BGC-823) was greater than 1000 nM.
Molecule CC(=O)OC[C@@]12[C@@H](OC(=O)c3ccoc3)CC[C@](C)(O)[C@]13OC(C)(C)[C@H]([C@@H](OC(C)=O)[C@H]2OC(=O)c1ccoc1)[C@H]3OC(C)=O (relative stereo) [TRIPTERSININ K] has an IC50 (A2780) greater than 1000 nM, an inhibition at 5 µM (RAW264.7) of 49.9% and an IC50 (A549) greater than 1000 nM. The IC50 (HCT-8) was greater than 1000 nM, the IC50 (Bel-7402) was greater than 1000 nM and the IC50 (BGC-823) was greater than 1000 nM.
